According to ChEMBL document CHEMBL1143402 (PLoS Med, 2006):

Tests used:
[1] = tested on: Mycobacterium tuberculosis; assay: Inhibition of fatty acid synthesis in Mycobacterium bovis BCG after 60 mins; type: functional, organism-based; conditions: variant bovis BCG, 1 h
Procedure, shortened: (§1)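 M. bovis BCG culture incubated with compound or DMSO plus 2-^14C acetate at 37 °C for 60 min. Cells saponified with KOH/methanol, acid-extracted into hexane, methyl-esterified. Fatty and mycolic acid subclasses separated by two-solvent TLC (n = 3) and quantified by phosphorimaging as % of control.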

[2] = tested on: Mycobacterium tuberculosis; assay: Inhibition of alpha-mycolic acid synthesis in Mycobacterium bovis BCG after 60 mins; type: functional, organism-based; conditions: variant bovis BCG, 1 h; procedure, shortened: as §1

Structure (SMILES)	IC50 [1]	IC50 [2]
C[C@]1(COc2ccc(N3CCC(Oc4ccc(OC(F)(F)F)cc4)CC3)cc2)Cn2cc([N+](=O)[O-])nc2O1	> 0.25 µg/mL	> 0.25 µg/mL
NNC(=O)c1ccncc1 [ISONIAZID]	> 4 µg/mL	–
